GalR3 antag: antagonists of human GalR3; actives 0.44% (n = 360,000); AID 651719; HEK293 GalR3-CNG cAMP membrane potential fluorescence; galR3 body fused to GalR1 C-terminus; inhibition, % at 3 µM; O60755;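 active = inhibition above the screen-wide average plus 3 SD, cut at about 13% in these data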;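 note: forskolin and galanin both at EC90 stimulate the cells; cAMP rise reported by CNG channel membrane potential dye signal; 0% = forskolin plus galanin with DMSO and 100% = forskolin alone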
Target sequence (O60755 1-299 limits assumed): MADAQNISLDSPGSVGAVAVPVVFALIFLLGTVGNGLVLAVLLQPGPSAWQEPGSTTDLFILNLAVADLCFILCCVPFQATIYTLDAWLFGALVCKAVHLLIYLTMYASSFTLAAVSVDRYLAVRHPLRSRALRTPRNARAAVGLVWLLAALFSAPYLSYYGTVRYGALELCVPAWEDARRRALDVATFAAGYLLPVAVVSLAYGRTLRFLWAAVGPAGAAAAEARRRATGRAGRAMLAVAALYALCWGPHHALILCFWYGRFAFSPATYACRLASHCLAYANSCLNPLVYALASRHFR
Calb FLC: affects C. albicans growth with fluconazole | C. albicans CaCi-2 + fluconazole, Alamar Blue growth, 48 h | growth inhibition, % (no concentration beside the values) | actives 0.57% (n = 300,000);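 active = growth inhibition above about 58% in most replicates, limit read from the data, passing the limit was not always enough; inconclusive = exactly half the replicates above a set limit; inactive = most replicates below a set limit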;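 note: all wells also contain fluconazole at 8 µg/ml as a sub-toxic cotreatment; 0% = median of DMSO wells and 100% = median of geldanamycin control wells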
TAG inh: inhibitors of triacylglycerol accumulation. inhibition, % at 12.5 µM. H9c2 cells, Nile Red lipid (TAG) fluorescence; cells loaded with 200 µM oleic acid. actives 0.66% (n = 230,000). AID 651582;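 active = pattern-corrected inhibition of lipid staining of at least 50% with the nuclear-stain viability signal not falling by more than 50%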;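 note: 0% = DMSO wells and 100% = triacsin C control wells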
MC4R ag barr: agonists of human melanocortin 4 receptor (MC4R) beta-arrestin; AID 540308; U2OS MC4R beta-arrestin complementation, luminescence; percent of melanotan II response, DMSO zero; actives 0.98% (n = 360,000); P32245; activation, % at 8.9 µM;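 active = activation above a per-plate cutoff, the mean activation of sample wells on that plate plus 3 SD, cut at about 8% in these data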
Target sequence (P32245 whole entry, looked up): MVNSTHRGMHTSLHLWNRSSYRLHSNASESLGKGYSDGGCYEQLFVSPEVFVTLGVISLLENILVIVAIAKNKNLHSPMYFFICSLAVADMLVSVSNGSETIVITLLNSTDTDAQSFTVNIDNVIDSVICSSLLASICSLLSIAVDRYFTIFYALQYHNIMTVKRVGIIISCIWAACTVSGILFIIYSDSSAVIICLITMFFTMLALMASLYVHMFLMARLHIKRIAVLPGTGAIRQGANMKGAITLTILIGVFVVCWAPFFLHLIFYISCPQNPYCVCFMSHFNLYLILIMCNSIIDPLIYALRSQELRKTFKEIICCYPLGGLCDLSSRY
MC4R antagonist: antagonists of human melanocortin 4 receptor (MC4R) | MC4R-expressing cells, MTII-stimulated cAMP, LANCE TR-FRET | inhibition, % at 6.5 µM | actives 0.48% (n = 360,000);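 active = inhibition above its plate's cutoff, the mean of tested wells on that plate plus 3 SD, cut at about 29% in these data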;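 note: 0% = Melanotan II alone and 100% = Melanotan II plus saturating MCL0020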
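Assay system: U2OS-MC4R stable cell line; Also added: Melanotan II; Technique: Eu-cAMP/anti-cAMP TR-FRET, emission 671 nm; Times: 30-min compound, 1-h challenge, 1-h detection, room temperature.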
Efflux pump mplx: antifungal efflux pump inhibition, Nile Red retention; S. cerevisiae Candida pump triplex; inhibition, % at 10 µM; actives 0.44% (n = 330,000); AID 485275;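 active = plate passing quality check with inhibition over a set limit, or well fluorescence over plate mean plus 4 SD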;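 note: Nile Red retained in pooled yeast measured as flow cytometry median fluorescence; 0% = buffer negative control and 100% = Enniatin B positive control; higher means more Nile Red kept so more efflux inhibition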
cAMP nonselect: U2OS forskolin cAMP inhibition counter-screen; shares compounds with MC4R antagonist; parental U2OS, LANCE TR-FRET; inhibition, % at 6.5 µM; AID 602193; actives 26% (n = 1,600);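 active = mean inhibition over triplicates above the low-control well mean plus 3 SD, set per campaign, cut at about 13% in these data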;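 note: signal is single emission at 671 nm which falls as cellular cAMP rises; 0% = forskolin-stimulated wells and 100% = buffer without forskolin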
MC4R cAMP antag: human MC4R cAMP antagonism confirmation. AID 602195. inhibition, % at 6.5 µM. MC4R-expressing cells, MTII-stimulated cAMP, TR-FRET. shares compounds with MC4R antagonist. actives 27% (n = 1,600); in the data active = inhibition above about 29%;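 note: 0% = agonist stimulated wells alone and 100% = agonist stimulated wells plus saturating reference antagonist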
The depositor's hits bear a star; ? = inconclusive; · = no result given. The list is not random: actives were taken first. Their share in the collection is about 2.9%.

SMILES	GalR3 antag	Calb FLC	TAG inh	MC4R ag barr	MC4R antagonist	Efflux pump mplx	cAMP nonselect	MC4R cAMP antag
Cc1ccccc1OCCC(=O)OCC(=O)Nc1cc(S(=O)(=O)N2CCOCC2)ccc1Cl	1	-3	3	1	35*	0	2	3
Nc1nonc1-n1nnc(C(=O)N/N=C/c2ccc(Cl)cc2Cl)c1CN1CCCCC1	-6	-7	·	1	2	0	·	·
CCN(CC)CCCNC(=O)CCC(=O)Nc1ccc2nc(N3CCC(C)CC3)cc(C)c2c1	9	13	0	0	37*	0	4	0
N=c1c2c(-c3ccccc3)c(-c3ccccc3)n(Cc3ccccc3)c2ncn1CCCn1ccnc1	-7	1	·	1	29*	0	-2	35*
COC(=O)COc1ccc(S(=O)(=O)N2CCc3ccccc3C2)cc1	-1	-18	·	0	29*	0	14*	25
O=C(OC1CCOC1=O)C1CCN(S(=O)(=O)c2ccccc2)CC1 (stereo not given)	-1	·	7	-1	35*	0	18*	43*
CCc1nc2c(OCc3ccccc3)cccn2c1N(C)C(=O)C(C)C	-6	·	-11	1	3	·	·	·
COc1ccc(-c2noc(N3CCC(C(=O)Nc4ccccc4Cl)CC3)n2)cc1	·	-2	15	4	16	0	·	·
CC(=O)Nc1cncc(-c2ccccc2N(C)C)n1	-4	·	-3	-2	-3	·	·	·
COc1cc(/C=C2\C(=N)N3N=C(S(C)(=O)=O)SC3=NC2=O)ccc1OCCOc1ccc(C)cc1	-10	8	·	0	34*	0	1	-10
CNc1ncnc2c1ncn2[C@H]1CN(Cc2cccc3ccccc23)C[C@@H](CO)O1	0	·	3	0	9	·	·	·
CC(C)(C)OC(=O)NCc1ccc(NC(=O)c2nc[nH]c2C(=O)N[C@@H](Cc2ccccc2)C(=O)OCc2ccccc2)cc1	-5	15	14	95*	63*	0	-5	36*
CCN1CCN(S(=O)(=O)c2ccc(Cl)c(C(=O)Oc3ccc(CC(=O)OC)cc3)c2)CC1	-1	·	15	-1	7	·	·	·
Cc1ccc(SC[C@H](C)CN2CCC(NC(=O)OCc3ccccc3)CCC2=O)cc1 (stereo not given in full)	-6	·	·	·	·	·	·	·
CC(=O)/C(=C/N(C)C)C(=O)Nc1ccc(Cl)cc1Cl	-3	29	3	0	-1	0	·	·
COc1cc(N2C(=O)C=CC2=O)ccc1N1C(=O)C=CC1=O	-4	·	-10	-4	103*	·	62*	79*
O=S(=O)(c1ccc(F)cc1)c1nc(-c2ccccc2F)oc1N1CCCCC1	5	11	·	0	6	0	·	·
CC1CCN(C(=O)c2ncn3c2C(=O)NC[C@H]3C)CC1	-6	·	·	·	·	·	·	·
COc1ccc2nc(N3C(=O)/C(=C/c4ccccc4)NC3=S)sc2c1	3	-9	·	-1	7	0	·	·
COc1ccc(CNC(=O)c2ccc(-c3ccc(F)c(F)c3)c3ccoc23)cc1OC	-6	·	-37	1	40*	·	-5	4
COn1c(-c2ccc(Cl)cc2)nc2ccc(Cl)cc21	-7	6	·	2	4	0	·	·
COCC#Cc1ccc2c(c1)O[C@H](CN(C)C(=O)c1ccccc1)[C@@H](C)CN([C@H](C)CO)S2(=O)=O	-3	·	·	·	·	·	·	·
CCc1ccc(C2CC(c3ccc(Cl)cc3)n3nc(N)nc3N2)cc1 (stereo not given)	3	2	5	5	-2	1	·	·
Cc1ccccc1C(=O)NC1CCCCN(C)C1=O (stereo not given)	-5	·	·	·	·	·	·	·
O=C(O)c1cccc(S(=O)(=O)Nc2ccccc2-c2ccccc2)c1	-2	0	4	0	29*	0	3	-8
SMILES	GalR3 antag	Calb FLC	TAG inh	MC4R ag barr	MC4R antagonist	Efflux pump mplx	cAMP nonselect	MC4R cAMP antag
O=C(CN1C(=O)NC2(CCCC2)C1=O)Nc1ccc(S(=O)(=O)N2CCOCC2)cc1	-2	1	-5	-2	34*	0	1	-3
CCOC(=O)COc1ccc2c(=O)c(-c3ccccc3)coc2c1	-3	0	11	-1	39*	0	19*	43*
N#Cc1c(-c2cccs2)nc(SCc2ccc(Cl)cc2)[nH]c1=O	-2	39	·	0	58*	·	43*	80*
CC(C)CNC(=O)c1cccc(NC(=O)c2ccc(Cl)c([N+](=O)[O-])c2)c1	-4	6	·	2	32*	0	11	15
O=C(OC1CCOC1=O)c1ccc(Cl)c(S(=O)(=O)N2CCCCC2)c1 (stereo not given)	-1	7	9	1	34*	0	11	11
COC(=O)Nc1cc(C)nc2ccccc12	-1	7	13	2	-1	0	·	·
Cc1cccc(NS(=O)(=O)c2cccc3nsnc23)c1	-1	-1	-2	-1	7	0	·	·
c1ccc(-c2nc3c([nH]2)CCc2nonc2-3)cc1	-8	-4	4	-2	29*	0	1	-3
CCN(CC(=O)Nc1c(F)cccc1F)C(=O)CCN1C(=O)c2cccc([N+](=O)[O-])c2C1=O	-6	5	-15	-2	36*	0	16*	49*
O=C(CNc1ccc(F)cc1)N/N=C1\CCCc2ccccc21	-2	-3	·	-1	30*	0	1	6
CCOc1ccc2nc(NC(=O)CSc3nc(-c4ccccc4)c(C#N)c(=O)[nH]3)sc2c1	-6	27	·	0	31*	·	8	18
C[C@H]1Cn2cnc(C(=O)Nc3ccccc3)c2C(=O)N1	-3	·	16	-1	31*	·	-1	-1
COc1cc(NC(=O)N2CCc3nc(Nc4cc(Cl)cc(Cl)c4)ncc3C2)cc(OC)c1OC	-9	·	18	-3	15	·	·	·
Cc1nnc(NC(=O)c2sc3ccccc3c2Cl)s1	-6	68	6	-3	13	0	·	·
O=C(NCC1CCN(C(=O)C(=O)c2cc3ccccc3o2)CC1)c1cccnc1	-7	·	·	·	·	·	·	·
COC(=O)c1cc(S(=O)(=O)n2nc(C)c(Br)c2C)c(Cl)cc1Cl	0	49	-5	-2	30*	0	6	20
COc1cccc(COC(=O)CSCC(=O)Nc2ccc(C)cc2)c1OC	-4	·	8	0	-5	·	·	·
CCCNC(=O)c1ccc2c(=O)c(O)c(C)[nH]c2c1	1	-3	-10	-1	-5	0	·	·

Source: PubChem (several laboratories)
